Source: ChEMBL document CHEMBL1142721, “Nanomolar inhibitors of CNS epinephrine biosynthesis: (R)-(+)-3-fluoromethyl-7-(N-substituted aminosulfonyl)-1,2,3,4-tetrahydroisoquinolines as potent and highly selective inhibitors of phenylethanolamine N-methyltransferase1” (J Med Chem, 2005)

Molecular target: T1, Alpha-2A adrenergic receptor (Rattus norvegicus, UniProt P22909)
T1 sequence (P22909 whole entry): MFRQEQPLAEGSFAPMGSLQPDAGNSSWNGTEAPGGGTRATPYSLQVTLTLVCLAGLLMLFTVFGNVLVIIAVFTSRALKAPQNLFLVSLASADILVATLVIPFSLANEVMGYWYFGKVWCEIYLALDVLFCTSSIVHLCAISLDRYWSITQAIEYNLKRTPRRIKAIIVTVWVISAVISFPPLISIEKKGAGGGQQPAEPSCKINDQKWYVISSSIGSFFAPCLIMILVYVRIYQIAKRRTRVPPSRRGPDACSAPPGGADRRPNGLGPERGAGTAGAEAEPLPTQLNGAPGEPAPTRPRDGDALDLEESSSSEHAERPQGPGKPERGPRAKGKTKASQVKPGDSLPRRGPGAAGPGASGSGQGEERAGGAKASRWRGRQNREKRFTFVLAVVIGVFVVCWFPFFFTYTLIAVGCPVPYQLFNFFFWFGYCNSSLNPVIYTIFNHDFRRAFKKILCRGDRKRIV
Assay: In vitro binding affinity against rat Alpha-2 adrenergic receptor using [3H]clonidine
Outline: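 Rat cortex membranes (male Sprague-Dawley) washed by three 50 000 × g spins in ice-cold 50 mM Tris/HCl pH 7.7. Incubated with [3H]clonidine at 2.0 nM final, 25 °C, 30 min. Bound ligand recovered on GF/B filters and counted. Nonspecific binding set with 2 µM phentolamine. Quadruplicate, 5 concentrations over a 16-fold range. IC50 from log-probit analysis, converted by Ki = IC50/(1 + [clonidine]/KD).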

SMILES	Ki [µM]
O=S(=O)(NCCC(F)(F)F)c1ccc2c(c1)CN[C@@H](CF)C2	670
O=S(=O)(Nc1ccc(Cl)cc1)c1ccc2c(c1)CNC(CF)C2 (racemic)	140
NS(=O)(=O)c1ccc2c(c1)CNC(CF)C2 (racemic)	680
O=S(=O)(Nc1ccc(Cl)cc1)c1ccc2c(c1)CN[C@@H](CF)C2	140
COCCCNS(=O)(=O)c1ccc2c(c1)CN[C@@H](CF)C2	680
O=S(=O)(c1ccc2c(c1)CN[C@@H](CF)C2)N1CCSCC1	200
COCCCNS(=O)(=O)c1ccc2c(c1)CNC(CF)C2 (racemic)	750
CCNS(=O)(=O)c1ccc2c(c1)CN[C@@H](CF)C2	550
NS(=O)(=O)c1ccc2c(c1)CN[C@@H](CF)C2	700
CCCNS(=O)(=O)c1ccc2c(c1)CNC(CF)C2 (racemic)	610
CCCNS(=O)(=O)c1ccc2c(c1)CN[C@@H](CF)C2	570
CCNS(=O)(=O)c1ccc2c(c1)CNC(CF)C2 (racemic)	550
O=S(=O)(NCC(F)(F)F)c1ccc2c(c1)CNC(CF)C2 (racemic)	1200
O=S(=O)(NCCC(F)(F)F)c1ccc2c(c1)CNC(CF)C2 (configuration not stated)	660
O=S(=O)(NCC(F)(F)F)c1ccc2c(c1)CN[C@@H](CF)C2	1000
O=S(=O)(c1ccc2c(c1)CNC(CF)C2)N1CCSCC1 (racemic)	190
O=S(=O)(Nc1ccc(Cl)cc1)c1ccc2c(c1)CN[C@H](CF)C2	150
